Source: ChEMBL document CHEMBL1140160, “Evidence for the mechanism of action of the antifungal phytolaccoside B isolated from Phytolacca tetramera Hauman” (J Nat Prod, 2008)
Converted amounts (≈) assume the structure as drawn. The source made the active and inactive calls. The calls are words filed in the database; no cut-off is given here.

Columns and labels:
Saccharomyces cerevisiae [1] = assay: Effect on (1->3)-beta-D-glucan synthase-mediated [14C]-Glucose incorporation in Saccharomyces cerevisiae assessed as residual activity after 30 mins
Method in brief: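 Membrane fraction (18000g pellet) from early-log S. cerevisiae MATa trp1 ura3 leu2 his3 pep4::HIS3 nuc1::LEU2 broken with glass beads; 15 µg protein in 40 µL; compound 20 µg/assay added in MeOH; [14C]-glucose incorporation into insoluble glucan; 30 min at 30 °C, stopped with 10% TCA; duplicates; papulacandin B as standard.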

Aspergillus flavus = assay: Antifungal activity against Aspergillus flavus ATCC 9170 after 48 hrs by spectrophotometry; format: functional; conditions: ATCC 9170, 48 h, read-out: MIC100
Candida albicans = assay: Antifungal activity against Candida albicans ATCC 10231 after 48 hrs by spectrophotometry; format: functional; conditions: ATCC 10231, 48 h; for MIC: read-out: MIC100
[2] = Hemolytic effect in erythrocytes upto 120 mins by spectrophotometry; format: ADME, cell-based; conditions: erythrocyte, 2 h
Method in brief: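 Heparinized human red blood cells washed three times in isotonic PBS pH 7.0, made into a 4% suspension in sterile 5% glucose. Compound from DMSO stock diluted in 5% glucose to final 188 to 9 µM; incubated at 37 °C. Released haemoglobin read at 540 nm. LC100 is the lowest concentration giving complete lysis (clearing). DMSO alone served as the vehicle control.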

Saccharomyces cerevisiae [3] = assay: Antifungal activity against Saccharomyces cerevisiae ATCC 9763 after 48 hrs by sorbitol protection assay by spectrophotometry; format: functional; conditions: ATCC 9763, 48 h; for MIC: read-out: MIC100
Method in brief: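 S. cerevisiae ATCC 9763 by the standard broth microdilution procedure, run on duplicate plates of 2-fold dilutions, one plate with 0.8 M sorbitol added to every well as osmotic support; MICs read at 2 and 7 days.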

Aspergillus niger = assay: Antifungal activity against Aspergillus niger ATCC 9029 after 48 hrs by spectrophotometry; format: functional; conditions: ATCC 9029, 48 h
Cryptococcus neoformans = assay: Antifungal activity against Cryptococcus neoformans ATCC 32264 after 48 hrs by spectrophotometry; format: functional; conditions: ATCC 32264, 48 h; for MIC: read-out: MIC100
Neurospora crassa [4] = assay: Antifungal activity against Neurospora crassa ATCC 9279 after 48 hrs by spectrophotometry; format: functional; conditions: ATCC 9279, 48 h, read-out: MIC100
Aspergillus fumigatus = assay: Antifungal activity against Aspergillus fumigatus ATCC 26934 after 48 hrs by spectrophotometry; format: functional; conditions: ATCC 26934, 48 h, read-out: MIC100
Neurospora crassa [5] = assay: Antifungal activity against Neurospora crassa assessed as increase in thickness of hyphae relative to control at 37 uM; format: functional, organism-based
Method in brief: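 N. crassa ATCC 9279, 1 × 10^5 spores/mL, grown 24 h at 28 °C with shaking (145 rpm) in YEPD with or without 37 µM. Mycelium fixed in 4% glutaraldehyde in 0.1 M cacodylate, OsO4 and KMnO4 treated, acetone-dehydrated, Spurr-embedded; ultrathin sections stained with uranyl acetate and Reynolds solution; wall thickness measured by transmission electron microscopy.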

[6] = molecular target: T1, Chitin synthase 1 (Saccharomyces cerevisiae S288c) (UniProt P08004); assay: Effect on chitin synthase 1-mediated incorporation of [14C]N-acetylglucosamine in Saccharomyces cerevisiae assessed as residual activity after 90 mins
T1 sequence (whole entry): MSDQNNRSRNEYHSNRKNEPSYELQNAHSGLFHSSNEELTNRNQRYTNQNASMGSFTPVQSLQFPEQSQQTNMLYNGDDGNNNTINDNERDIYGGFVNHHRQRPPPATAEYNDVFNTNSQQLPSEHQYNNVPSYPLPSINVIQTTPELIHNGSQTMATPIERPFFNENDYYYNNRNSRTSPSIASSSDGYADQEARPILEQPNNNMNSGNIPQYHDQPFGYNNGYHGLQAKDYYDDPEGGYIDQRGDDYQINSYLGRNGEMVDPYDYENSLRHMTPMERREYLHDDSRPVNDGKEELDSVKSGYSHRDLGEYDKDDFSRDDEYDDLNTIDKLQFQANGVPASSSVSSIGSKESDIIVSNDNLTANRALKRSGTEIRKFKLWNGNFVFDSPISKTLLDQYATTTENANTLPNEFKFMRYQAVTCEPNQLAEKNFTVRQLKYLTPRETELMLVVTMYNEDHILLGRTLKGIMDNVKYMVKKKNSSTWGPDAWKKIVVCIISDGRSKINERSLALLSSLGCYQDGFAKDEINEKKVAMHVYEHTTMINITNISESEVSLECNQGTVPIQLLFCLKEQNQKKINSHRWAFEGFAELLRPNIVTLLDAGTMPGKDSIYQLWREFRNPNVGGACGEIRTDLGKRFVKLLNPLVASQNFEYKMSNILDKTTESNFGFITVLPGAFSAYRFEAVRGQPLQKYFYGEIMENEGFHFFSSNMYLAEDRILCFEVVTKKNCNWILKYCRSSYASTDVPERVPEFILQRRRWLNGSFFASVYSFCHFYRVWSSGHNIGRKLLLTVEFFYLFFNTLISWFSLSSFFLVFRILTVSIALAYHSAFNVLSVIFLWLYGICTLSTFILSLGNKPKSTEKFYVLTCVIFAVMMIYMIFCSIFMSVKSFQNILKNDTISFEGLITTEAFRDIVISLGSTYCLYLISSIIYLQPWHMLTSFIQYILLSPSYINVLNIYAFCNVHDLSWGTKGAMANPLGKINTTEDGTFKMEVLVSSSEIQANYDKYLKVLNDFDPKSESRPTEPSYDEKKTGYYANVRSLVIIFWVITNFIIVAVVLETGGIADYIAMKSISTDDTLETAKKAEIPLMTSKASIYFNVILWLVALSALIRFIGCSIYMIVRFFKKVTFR

[7] = molecular target: T1, Chitin synthase 1 (Saccharomyces cerevisiae S288c); assay: Enhancement of chitin synthase 1 activity in Saccharomyces cerevisiae assessed as increase in amount of cell wall chitin at 100 mg by Reissig method
Method in brief: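 Untreated and 37 µM-treated S. cerevisiae cells (100 mg each) extracted with 6% KOH for 90 min, digested with chitinase and glusulase; N-acetylglucosamine measured by the Reissig reaction (potassium tetraborate, boiling 3 min, DMAB 20 min at 36-38 °C), absorbance at 585 nm; NAG as standard.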

[8] = molecular target: Chitin synthase 1 (Neurospora crassa OR74A) (UniProt P29070); assay: Enhancement of chitin synthase 1 activity in Neurospora crassa assessed as increase in cell wall thickness at 37 uM by transmission electron microscopy
Chain of Chitin synthase 1 (Neurospora crassa OR74A) (P29070 whole entry): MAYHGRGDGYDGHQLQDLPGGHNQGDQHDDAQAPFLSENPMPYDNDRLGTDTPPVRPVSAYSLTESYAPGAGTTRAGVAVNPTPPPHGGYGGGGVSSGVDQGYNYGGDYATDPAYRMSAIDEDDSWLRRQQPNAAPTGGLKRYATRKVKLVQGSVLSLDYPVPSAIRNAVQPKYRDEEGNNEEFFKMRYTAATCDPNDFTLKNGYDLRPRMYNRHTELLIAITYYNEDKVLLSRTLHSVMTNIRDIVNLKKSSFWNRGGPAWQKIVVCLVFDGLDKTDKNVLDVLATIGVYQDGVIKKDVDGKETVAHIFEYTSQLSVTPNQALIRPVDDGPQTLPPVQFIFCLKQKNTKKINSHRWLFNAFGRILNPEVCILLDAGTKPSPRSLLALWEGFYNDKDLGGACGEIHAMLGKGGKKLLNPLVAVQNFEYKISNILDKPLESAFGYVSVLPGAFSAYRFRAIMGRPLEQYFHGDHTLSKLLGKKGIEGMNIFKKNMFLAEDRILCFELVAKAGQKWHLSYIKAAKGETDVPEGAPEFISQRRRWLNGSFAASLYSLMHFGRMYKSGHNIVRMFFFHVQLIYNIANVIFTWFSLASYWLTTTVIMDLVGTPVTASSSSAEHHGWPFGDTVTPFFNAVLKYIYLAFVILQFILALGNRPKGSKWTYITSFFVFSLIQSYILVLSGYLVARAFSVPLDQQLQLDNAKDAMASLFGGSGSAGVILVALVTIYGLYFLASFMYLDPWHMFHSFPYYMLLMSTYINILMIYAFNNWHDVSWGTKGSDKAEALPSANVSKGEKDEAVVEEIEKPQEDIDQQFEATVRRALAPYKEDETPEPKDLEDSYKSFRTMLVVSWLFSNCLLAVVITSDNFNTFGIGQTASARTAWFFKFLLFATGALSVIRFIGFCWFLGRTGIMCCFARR

[9] = molecular target: Chitin synthase 1 (Neurospora crassa OR74A) (UniProt P29070); assay: Enhancement of chitin synthase 1 activity in Neurospora crassa assessed as increase in amount of cell wall chitin at 37 uM by calcofluor staining
Method in brief: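 Exponentially growing N. crassa ATCC 9279 hyphae in YEPD liquid medium, untreated or exposed to 37 µM, washed and stained with Calcofluor white (20 µM final, 5 min, rt), washed; chitin visualised as bluish fluorescence under UV by fluorescence microscopy, 400×, same exposure times.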

Saccharomyces cerevisiae [10] = assay: Antifungal activity against Saccharomyces cerevisiae assessed as binding to membrane ergosterol in presence of exogenous ergosterol; format: functional, organism-based
Saccharomyces cerevisiae [11] = assay: Antifungal activity against Saccharomyces cerevisiae assessed as increase in cellular leakage at 74 uM relative to sodium dodecyl sulphate at 6-48 hrs using spectrophotometry; format: functional
Method in brief: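 S. cerevisiae ATCC 9763 grown with shaking at 30 °C to early stationary phase, washed twice, diluted to (3-5) × 10^7 cells/mL in cold MOPS buffer pH 6.0; compound at final 74 µM; 2% SDS set as 100% leakage; incubated at 30 °C and sampled at 6, 12, 24 and 48 h; supernatant absorbance at 260 nm; means of at least two independent assays; Student's test.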

[12] = molecular target: T1, Chitin synthase 1 (Saccharomyces cerevisiae S288c); assay: Effect on chitin synthase 1-mediated incorporation of [14C]N-Acetylglucosamine in Saccharomyces cerevisiae assessed as residual activity after 90 mins in presence of trypsin
Method in brief: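 Same S. cerevisiae membrane fraction, 30 µg protein in 50 µL; compound 20 µg/assay in MeOH; zymogen activated by trypsin (2 µL of 0.25 µg/µL, 15 min, 30 °C) then stopped with trypsin inhibitor; [14C]-N-acetylglucosamine incorporation into chitin over 90 min at 30 °C, stopped with 10% TCA; duplicates; nikkomycin Z as reference.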

[13] = molecular target: T1, Chitin synthase 1 (Saccharomyces cerevisiae S288c); assay: Enhancement of chitin synthase 1 activity in Saccharomyces cerevisiae assessed as increase in amount of cell wall chitin at 37 uM by calcofluor staining
Method in brief: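 Exponentially growing S. cerevisiae ATCC 9763 in YEPD, untreated or exposed to 37 µM, washed and stained with Calcofluor white (20 µM final, 5 min, rt); fluorescence around mother and daughter cell surfaces examined by UV fluorescence microscopy, 400×, same exposure times.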

In the case of `CCC(O)/C=C/C=C/C=C/C(=O)OC[C@H]1O[C@@H](O[C@H]2[C@H](OC(=O)/C=C/C=C/CC(O)/C(C)=C/C=C/CCC(C)CC)[C@@H](O)[C@@]3(OCc4cc(O)cc(O)c43)O[C@@H]2CO)[C@H](O)[C@@H](O)[C@H]1O` (stereo partly drawn), the Activity (Saccharomyces cerevisiae [1]) is reported as 5%.

`C[C@@H]1[C@H](O)[C@@H](C)/C=C/C=C/C=C/C=C/C=C/C=C/C=C/[C@H](O[C@@H]2O[C@H](C)[C@@H](O)[C@H](N)[C@@H]2O)C[C@@H]2O[C@](O)(C[C@@H](O)C[C@@H](O)[C@H](O)CC[C@@H](O)C[C@@H](O)CC(=O)O[C@H]1C)C[C@H](O)[C@H]2C(=O)O` [AMPHOTERICIN B] showed an MIC (Aspergillus flavus) of 0.5 µM (≈ 0.462 µg/mL), an MIC (Candida albicans) of 0.84 µM (≈ 0.776 µg/mL) and an LC100 [2] of 13.5 µM. It also gave an MIC (Saccharomyces cerevisiae [3]) of 1.62 µM (≈ 1.5 µg/mL), an MIC (Aspergillus niger; read-out: MIC100) of 0.5 µM (≈ 0.462 µg/mL) and an MIC (Cryptococcus neoformans) of 0.27 µM (≈ 0.25 µg/mL). For the same molecule, the MIC (Neurospora crassa [4]) was 1 µM (≈ 0.924 µg/mL) and the MIC (Aspergillus fumigatus) was 0.5 µM (≈ 0.462 µg/mL).

Molecule `CC(=O)N1CCN(c2ccc(OCC3COC(Cn4ccnc4)(c4ccc(Cl)cc4Cl)O3)cc2)CC1` (stereo not drawn) [KETOCONAZOLE] has an MIC (Aspergillus flavus) of 0.5 µM (≈ 0.266 µg/mL), an MIC (Candida albicans) of 1 µM (≈ 0.531 µg/mL) and an MIC (Saccharomyces cerevisiae [3]) of 1 µM (≈ 0.531 µg/mL). It also gave an MIC (Aspergillus niger; read-out: MIC100) of 0.25 µM (≈ 0.133 µg/mL), an MIC (Cryptococcus neoformans) of 0.5 µM (≈ 0.266 µg/mL) and an MIC (Neurospora crassa [4]) of 2 µM (≈ 1.06 µg/mL). The MIC (Aspergillus fumigatus) was 0.13 µM (≈ 0.0691 µg/mL).

With `COC(=O)[C@@]1(C)CC[C@]2(C(=O)O)CC[C@]3(C)C(=CC[C@@H]4[C@@]5(C)C[C@H](O)[C@H](O[C@@H]6OC[C@@H](O)[C@H](O)[C@H]6O)[C@@](C)(CO)[C@@H]5CC[C@]43C)[C@@H]2C1` [PHYTOLACCOSIDE B] the Activity (Neurospora crassa [5]) was “Active”, the MIC (Aspergillus flavus) was 74 µM (≈ 49.2 µg/mL) and the Activity [6] was 190%. The Activity [7] was 23%, the MFC (Candida albicans) was 150 µM (≈ 99.7 µg/mL) and the MIC50 (Candida albicans) was 74 µM (≈ 49.2 µg/mL). For the same molecule, the MIC80 (Candida albicans) was 74 µM (≈ 49.2 µg/mL), the MIC (Candida albicans) was 74 µM (≈ 49.2 µg/mL) and the LC100 [2] was over 188 µM. The MFC (Saccharomyces cerevisiae [3]) was 150 µM (≈ 99.7 µg/mL), the MIC50 (Saccharomyces cerevisiae [3]) was 18 µM (≈ 12 µg/mL) and the MIC80 (Saccharomyces cerevisiae [3]) was 37 µM (≈ 24.6 µg/mL). The MIC (Saccharomyces cerevisiae [3]) was 74 µM (≈ 49.2 µg/mL), the Activity [8] was 400 nm and the MIC (Aspergillus niger; read-out: MIC) was 188 µM (≈ 125 µg/mL). For the same molecule, the Activity [9] was “Active”, the Activity (Saccharomyces cerevisiae [10]) was “inactive” and the MFC (Cryptococcus neoformans) was 112 µM (≈ 74.5 µg/mL). It also gave an MIC50 (Cryptococcus neoformans) of 9 µM (≈ 5.98 µg/mL), an MIC80 (Cryptococcus neoformans) of 74 µM (≈ 49.2 µg/mL) and an MIC (Cryptococcus neoformans) of 112 µM (≈ 74.5 µg/mL). The Activity (Saccharomyces cerevisiae [11]) was 17%, the Activity [12] was 166% and the MIC (Neurospora crassa [4]) was 74 µM (≈ 49.2 µg/mL). The Activity [13] was “Active”, the MIC (Aspergillus fumigatus) was 188 µM (≈ 125 µg/mL) and the Activity (Saccharomyces cerevisiae [1]) was 93.4%.
